According to ChEMBL document CHEMBL3612035, “Synthesis and biological evaluation of new curcumin analogues as antioxidant and antitumor agents: molecular modeling study” (Eur J Med Chem, 2015):

Assays:
[1] = Cytotoxicity against mouse EAC cells assessed as dead cells at 100 uM after 24 hrs by trypan blue dye exclusion method relative to control; type: functional, Ehrlich
Outline: (§1)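 EAC cells came from ascitic fluid of female Swiss albino mice 7-8 days after inoculation and were washed in HEPES-buffered Hanks' salt solution. They were preincubated 24 h in RPMI 1640 with 10% fetal calf serum at 2 × 10⁵ cells/ml, 37 °C, 5% CO₂. Cells were then exposed to drug for 24 h, PBS-washed and counted by trypan blue exclusion. Survival = viable T/C × 100; triplicate mean.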

[2] = Antioxidant activity assessed as inhibition of ABTS radical cation generation at 1 mg/ml by colorimetric method relative to control; type: physicochemical
Outline: (§2)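 ABTS radical cation solution read at 734 nm. Test samples were added as a 1 mg/ml solution in MeOH/buffer (1:1 v/v); ascorbic acid (2 mM solution) and curcumin (1 mg/ml) were the standards. % inhibition = (Acontrol − Atest)/Acontrol × 100. Blank was solvent without ABTS.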

[3] = Cytotoxicity against mouse EAC cells assessed as dead cells at 25 uM after 24 hrs by trypan blue dye exclusion method relative to control; type: functional, Ehrlich; outline: as §1
[4] = Antitumor activity against mouse EAC cells allografted in Swiss albino mouse assessed as tumor growth inhibition at 75 mg/kg, po administered for 21 days measured 21 day post dose relative to control; type: functional; settings: Ehrlich, 504 h, read-out: TGI
Outline: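 EAC was kept by i.p. passage in female Swiss albino mice. Washed ascitic cells (5 × 10⁵ viable per 0.1 ml saline) were injected s.c. At 50–100 mm³, mice were split into groups of 10 and given compound 75 mg/kg orally in CMC for 21 consecutive days; controls got saline 5 ml/kg. Tumor size was read at day 0 and day 21. Inhibition was derived from ΔT/ΔC × 100.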

[5] = Cytotoxicity against mouse EAC cells assessed as dead cells at 50 uM after 24 hrs by trypan blue dye exclusion method relative to control; type: functional, Ehrlich; outline: as §1
[6] = Antioxidant activity assessed as inhibition of ABTS radical cation generation at 2 mM by colorimetric method relative to control; type: physicochemical; settings: 2000 µM; outline: as §2

Row | SMILES | Activity [1] | inhibition (INH) [2] | Activity [3] | inhibition in vivo at 75 mg/kg [4] | Activity [5] | inhibition (INH) [6]
1 | COc1ccc(/C=C/C2=NN(C(N)=S)C(c3ccc(OC)cc3)C2)cc1 (stereo not given) | 98% | 84.52% | 28.7% | 76% | 57.5% | 
2 | COc1ccc(/C=C/C2=NN(c3nc(-c4ccccc4)cs3)C(c3ccc(OC)cc3)C2)cc1 (stereo not given) | 98.3% | 76% | 30.4% | 65% | 61.6% | 
3 | CCN1C/C(=C\c2ccc(OC)cc2)C2=NN(C(N)=S)C(c3ccc(OC)cc3)C2C1 (stereo not given) | 99% | 88.17% | 31.7% | 77% | 66.5% | 
4 | COc1ccc(/C=C2\CCC3C2=NN(c2nc(-c4ccc(Cl)cc4)cs2)C3c2ccc(OC)cc2)cc1 (stereo not given) | 93.5% | 27.47% | 25% |  | 47.1% | 
5 | COc1ccc(/C=C2\CN(C)CC3C2=NN(c2nc(-c4ccc(Cl)cc4)cs2)C3c2ccc(OC)cc2)cc1 (stereo not given) | 97.9% | 69.56% | 29.2% | 70% | 58% | 
6 | CCN1C/C(=C\c2ccc(OC)cc2)C2=NN(c3nc(-c4ccccc4)cs3)C(c3ccc(OC)cc3)C2C1 (stereo not given) | 95.4% | 60.52% | 27.8% |  | 50.2% | 
7 | CCN1C/C(=C\c2ccc(OC)cc2)C2=NN(c3nc(-c4ccc(Cl)cc4)cs3)C(c3ccc(OC)cc3)C2C1 (stereo not given) | 100% | 82.6% | 98.3% | 82% | 100% | 
8 | COc1ccc(/C=C2\CCCC3C2=NN(C2=NC(=O)/C(=C/c4ccc(Cl)cc4)S2)C3c2ccc(OC)cc2)cc1 (stereo not given) | 84% | 25.73% | 23.8% |  | 46% | 
9 | COc1ccc(/C=C2\CCCC3C2=NN(C2=NC(=O)/C(=C/c4ccc(Br)cc4)S2)C3c2ccc(OC)cc2)cc1 (stereo not given) | 81.6% | 5.21% | 22% |  | 43.8% | 
10 | COc1ccc(/C=C2\CCCC3C2=NN(C2=NC(=O)/C(=C/c4ccc(OC)c(OC)c4)S2)C3c2ccc(OC)cc2)cc1 (stereo not given) | 75.8% | 19.13% | 20.4% |  | 40% | 
11 | N#Cc1c(N)nc2c(c1-c1ccc(O)cc1)CCC/C2=C\c1ccc(O)cc1 | 81% | 8.69% | 21.7% |  | 43.4% | 
12 | COc1cc(/C=C2\CCCc3c2nc(N)c(C#N)c3-c2ccc(O)c(OC)c2)ccc1O | 99.7% | 46.6% | 60.2% | 80% | 84% | 
13 | COc1ccc(/C=C2\CCCc3c2nc(N)c(C#N)c3-c2ccc(OC)c(OC)c2)cc1OC | 84.2% | 9.73% | 24.9% |  | 45.1% | 
14 | O=C1O[C@H]([C@@H](O)CO)C(O)=C1O [ASCORBIC ACID] |  |  |  |  |  | 88.34%
15 | COc1cc(/C=C/C(=O)CC(=O)/C=C/c2ccc(O)c(OC)c2)ccc1O [CURCUMIN] |  | 86.6% |  |  |  | 
